Laboratory results as given in PubChem BioAssay.
Active and inactive are the calls of the source.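 Rule for the calls: active = potentiation averaged over duplicate wells exceeding buffer-only control mean by more than 3 SD; inactive = the rest.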

The compounds below were run against Potassium voltage-gated channel subfamily KQT member 1 (Homo sapiens) (UniProt P51787) (assay: KCNQ1 potassium channel potentiators, confirmation, FluxOR thallium flux, CHO cells, duplicates (AID 493007;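 for outcome: cells depolarized by a potassium plus thallium sulfate stimulus after compound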)). Conditions: KCNQ1 cell line, FluxOR thallium flux fluorescence, at 10 µM; stronger effect = higher value, % of reference activator effect, buffer zero.
Sequence of Potassium voltage-gated channel subfamily KQT member 1 (Homo sapiens) (P51787 whole entry, looked up): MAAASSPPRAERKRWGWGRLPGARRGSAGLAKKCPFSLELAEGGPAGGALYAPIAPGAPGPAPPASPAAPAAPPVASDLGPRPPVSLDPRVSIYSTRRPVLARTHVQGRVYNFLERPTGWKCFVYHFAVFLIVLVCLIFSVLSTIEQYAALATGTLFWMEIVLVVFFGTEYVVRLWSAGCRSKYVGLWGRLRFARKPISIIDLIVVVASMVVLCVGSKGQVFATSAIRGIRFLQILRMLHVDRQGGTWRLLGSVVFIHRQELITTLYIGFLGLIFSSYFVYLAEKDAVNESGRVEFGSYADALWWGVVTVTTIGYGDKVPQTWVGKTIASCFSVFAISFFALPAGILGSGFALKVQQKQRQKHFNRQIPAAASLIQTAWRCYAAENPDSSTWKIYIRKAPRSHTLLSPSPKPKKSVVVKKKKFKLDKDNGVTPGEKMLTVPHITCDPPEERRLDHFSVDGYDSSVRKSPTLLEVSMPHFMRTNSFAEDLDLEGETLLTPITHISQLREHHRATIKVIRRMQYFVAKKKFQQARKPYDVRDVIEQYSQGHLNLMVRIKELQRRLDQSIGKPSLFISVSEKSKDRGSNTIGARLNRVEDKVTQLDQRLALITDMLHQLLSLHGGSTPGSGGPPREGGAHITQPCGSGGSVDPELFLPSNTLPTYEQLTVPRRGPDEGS
Method in brief: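 System: KCNQ1-expressing CHO cell line; technique: kinetic thallium influx fluorescence with FluxOR dye, 10 s baseline, 110 s post-stimulus; timing: dye 90 min then compound 20 min, both at room temperature; controls: buffer-only wells as 0% and R-L3 activator as 100%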

potentiation, active:
O=C1NC(=S)SC1=C1CCCC1 24.5%, CCOc1ccc(/C=C2/SC(=O)NC2=S)cc1 138%, CC(Sc1n[nH]c(N)n1)C(=O)NC1CCCCC1C (stereo not drawn) 37%, Cc1nn(C)c(C(=O)NC(=S)Nc2ccccc2Br)c1Cl 96%, CCOc1ccc(C(=O)NC(=S)N(Cc2ccccc2)Cc2ccccc2)cc1 296%, Cc1nn(-c2ccccc2)c(Cl)c1/C=C1\SC(=S)NC1=O 295%, CCOc1ccc(CN(CCC#N)C(=S)NC(=O)c2ccccc2)cc1 47%, O=C(NC(=S)Nc1ccccc1)c1ccc(Br)o1 21.5%, CC(C)C1Cc2c(sc3[nH]c(=S)n(Cc4ccccc4)c(=O)c23)CO1 (stereo not drawn) 128%, COc1ccc(C)cc1NC(=O)C(=O)NNC(=O)COc1ccc(Cl)cc1 195%

outcome, inactive:
COc1ccc(C(=O)N2CCC(n3nccc3NC(=O)C3CCOC3)CC2)cc1 (stereo not drawn), COc1cc(CNCc2ccccn2)ccc1OCc1c(Cl)cccc1Cl, COC(=O)c1ccc(/C=C/c2ccc3cccc(OC)c3n2)cc1, CCc1ccc(CNC(=O)CCn2nc(C)c3c(C)n(-c4ccccc4)nc3c2=O)cc1, COC(=O)c1cn(NC(=O)Cc2ccc(Cl)c(Cl)c2)c(=O)c2ccccc12, COc1ccccc1C(=O)Nc1ccnn1C1CCN(CCCC2CCCC2)CC1, COc1ccc2oc(C(=O)OCC(=O)N3CC(C)OC(C)C3)c(C)c2c1 (stereo not drawn), CCc1ccc(-c2c(C)sc(NC(C)=O)c2C(N)=O)cc1
